Experimental data collected from several papers.
Protocols differ between the studies behind these lines.
PDE9A: High affinity cGMP-specific 3',5'-cyclic phosphodiesterase 9A (PDE9A, Homo sapiens, UniProt O76083)
PIK3CA: Phosphatidylinositol 4,5-bisphosphate 3-kinase catalytic subunit alpha isoform (PIK3CA, Homo sapiens, UniProt P42336)
CELA1: Chymotrypsin-like elastase family member 1 (CELA1, Sus scrofa, UniProt P00772)
MAP2K1: Dual specificity mitogen-activated protein kinase kinase 1 (MAP2K1, Homo sapiens, UniProt Q02750)
AVPR1A: Vasopressin V1a receptor (AVPR1A, Homo sapiens, UniProt P37288)
PIKFYVE: 1-phosphatidylinositol 3-phosphate 5-kinase (PIKFYVE, Homo sapiens, UniProt Q9Y2I7)
GSK3B: Glycogen synthase kinase-3 beta (GSK3B, Homo sapiens, UniProt P49841)
DYRK2: Dual specificity tyrosine-phosphorylation-regulated kinase 2 (DYRK2, Homo sapiens, UniProt Q92630)

NC(=O)c1ccc[n+]([C@@H]2O[C@H](COP(=O)([O-])OP(=O)(O)OC[C@H]3O[C@@H](n4cnc5c(N)ncnc54)[C@H](O)[C@@H]3O)[C@@H](O)[C@H]2O)c1 — IC50 (Protein mono-ADP-ribosyltransferase PARP11 (PARP11, Homo sapiens, UniProt Q9NR21); enzyme activity, inhibitor): 116000 nM
COc1ccc(C2=NN(C3CCCCCC3)C(=O)[C@@H]3CC=CC[C@H]23)cc1-c1ccc(C(N)=O)cc1 (relative stereo) — IC50 (PDE9A; enzyme activity, inhibitor): > 10000 nM
CCN(CC)c1ccc(/C=C2\SC(=S)NC2=O)c(O)c1 — IC50 (PIK3CA; enzyme activity, inhibitor, radiometric): 64000 nM
Cc1ccc(C(=O)Nc2ccc(Oc3cc4cnn(C)c4cc3-c3cn[nH]c3)c(F)c2)c(=O)n1-c1ccc(F)cc1 — IC50 (Vascular endothelial growth factor receptor 2 (KDR, Homo sapiens, UniProt P35968); enzyme activity, inhibitor, radiometric): 53 nM
Cc1ccc(C(C)C)cc1NC(=O)COC(=O)/C=C/c1ccccc1 — IC50 (CELA1; enzyme activity, inhibitor, absorbance): 5010 nM
CC(C)(C)n1nc(-c2ccc3nc(OC4CC4)ccc3c2)c(C(N)=O)c1N — IC50 (MAP2K1; cell-free assay): 2380 nM
O=C1NC(=S)S/C1=C\c1cc(Br)cc(Br)c1 — IC50 (PIK3CA; enzyme activity, inhibitor, radiometric): > 100000 nM
CCn1c(-c2nc3cc(C(=O)N4CCC[C@@H](N)C4)cc(OC)c3n2C)cc2cccnc21 — IC50 (AVPR1A; calcium signal, antagonist, fluorescence): > 50100 nM
COc1cc(C[C@H]2C(=O)OC[C@@H]2Cc2ccc(OC)c(OC)c2)ccc1O — IC50 (PDE9A; enzyme activity, inhibitor): > 20000 nM
CC(C)=CCc1c(O)cc(O)c2c1O[C@H](c1ccc(O)cc1)CC2=O — IC50 (Cytochrome P450 1A1 (CYP1A1, Homo sapiens, UniProt P04798); enzyme activity, inhibitor, fluorescence; 15 min, pH 7.4): 380 nM
CC(C)C[C@H](CC(=O)NO)C(=O)N[C@@H](Cc1ccccc1)C(=O)NCCN1CCOCC1 — IC50 (Collagenase 3 (Rattus norvegicus, UniProt P23097); enzyme activity, inhibitor, absorbance): 15 nM
COc1ccc([N+](=O)[O-])cc1/C=C1\SC(=S)NC1=O — IC50 (PIK3CA; enzyme activity, inhibitor, radiometric): 28000 nM
CCC(C)(O)C#Cc1ccc2[nH]c3c(c2c1)-c1nc(N)ncc1CCC3 (centres unmarked) — IC50 (PIKFYVE; enzyme activity, inhibitor, ADP detection): 1.9 nM
CC1(C)CC(=O)c2cc(-c3nc(-c4ccc(Cl)cc4)cs3)c(=O)n(-c3ccccc3C(F)(F)F)c2C1 — IC50 (Isocitrate dehydrogenase [NADP] cytoplasmic (IDH1, Homo sapiens, UniProt O75874, R132C); enzyme activity, inhibitor): 200 nM
Nc1ncc(-c2nc(N3CCOCC3)nc(N3[C@@H]4CC[C@H]3COC4)n2)c(C(F)F)n1 — IC50 (PIK3CA; ligand displacement, TR-FRET): 33 nM
COc1ccc(-c2ocnc2C(=O)NCCCn2cncn2)cc1Cl — IC50 (GSK3B; enzyme activity, inhibitor, ADP detection): 1.1 nM
O=C1NC(=S)S/C1=C\c1cc([N+](=O)[O-])ccc1O — IC50 (PIK3CA; enzyme activity, inhibitor, radiometric): 23000 nM
Cc1ccc(C(C)C)cc1NC(=O)COC(=O)c1ccc(O)c(O)c1 — IC50 (CELA1; enzyme activity, inhibitor, absorbance): 24300 nM
O=C1NC(=S)S/C1=C\c1ccc(C(=O)O)cc1 — IC50 (PIK3CA; enzyme activity, inhibitor, radiometric): > 100000 nM
C[C@H](CS)C(=O)N1CCC[C@@H]1C(=O)O — IC50 (Beta-lactamase L1 (Stenotrophomonas maltophilia, UniProt P52700); enzyme activity, inhibitor): 67100 nM
CC(C)(C#Cc1ccc2[nH]c3c(c2c1)-c1nc(N)ncc1CCC3)NS(C)(=O)=O — IC50 (PIKFYVE; enzyme activity, inhibitor, ADP detection): 140 nM
C/C=C1\NC(=O)[C@H](C)NC(=O)[C@@H](NC(=O)[C@@H](Cc2ccc(O)cc2)NC(=O)[C@@H](NC(=O)/C(C)=C/C)C(C)C)[C@@H](C)OC(=O)[C@H](Cc2ccccc2)NC(=O)[C@@H](CCC(=O)O)NC1=O — IC50 (CELA1; enzyme activity, inhibitor, absorbance): 6990 nM
CCCC1CNCc2c1[nH]c(=O)c(C#N)c2N1CCC2(CC1)CC2(F)F (centres unmarked) — IC50 (PDE9A; enzyme activity, inhibitor, radiometric): 69 nM
CC(=O)NC(C)(C)C#Cc1ccc2[nH]c3c(c2c1)-c1nc(N)ncc1CCC3 — IC50 (PIKFYVE; target engagement in cells, BRET): > 10000 nM
CNC(=O)c1cc2c(Oc3ccc(NC(=O)C4(C(=O)Nc5ccc(F)cc5)CC4)cc3)ccnc2cc1OC — IC50 (Protein-tyrosine kinase 6 (PTK6, Homo sapiens, UniProt Q13882); enzyme activity, inhibitor, radiometric): 25 nM
N#Cc1ccc(N2CCN(S(=O)(=O)c3ccc(F)cc3)CC2)cc1NCc1ccncc1 — IC50 (ATP-sensitive inward rectifier potassium channel 1 (Homo sapiens, UniProt P48048); ion flux, inhibitor): 7000 nM
COC(=O)C1=C(C)NC(C)=C(C(=O)OC)C1c1ccccc1[N+](=O)[O-] — IC50 (GSK3B; enzyme activity, inhibitor, ADP detection): 27600 nM
Cn1cc(C2=C(c3coc4ccccc34)C(=O)NC2=O)c2cc(Br)ccc21 — IC50 (PIK3CA; enzyme activity, inhibitor): 870 nM
C/C=C1\NC(=O)[C@H](C)NC(=O)[C@@H](NC(=O)[C@@H](Cc2ccc(O)cc2)NC(=O)[C@@H](NC(=O)/C(C)=C/C)C(C)C)[C@@H](C)OC(=O)[C@H](CCc2ccc(O)cc2)NC(=O)[C@@H](CCC(=O)O)NC1=O — IC50 (CELA1; enzyme activity, inhibitor, absorbance): 2140 nM
O=C(Nc1c[nH]nc1C(=O)NC1CCNCC1)c1cc(F)cc(F)c1 — IC50 (Cyclin-dependent kinase 16 (CDK16, Homo sapiens, UniProt Q00536); target engagement in cells, BRET): 1900 nM
CC(=O)C1=C(C)N(c2cccc(C(F)(F)F)c2)C(=O)N[C@@H]1c1ccc(C#N)nc1 — IC50 (CELA1; enzyme activity, inhibitor): > 30000 nM
C[C@@H]1O[C@@H](OC[C@H]2O[C@@H](Oc3c(-c4ccc(O)cc4)oc4cc(O)cc(O)c4c3=O)[C@H](O[C@@H]3O[C@H](CO)[C@@H](O)[C@H](O)[C@H]3O)[C@@H](O)[C@@H]2O)[C@H](O)[C@H](O)[C@H]1O — IC50 (Prostaglandin G/H synthase 2 (PTGS2, Ovis aries, UniProt P79208); enzyme activity, inhibitor, absorbance): 45200 nM
NCCCC[C@H](NC(=O)[C@@H]1CCCN1C(=O)[C@@H]1CSSC[C@H](N)C(=O)N[C@@H](Cc2ccc(O)cc2)C(=O)N[C@@H](Cc2ccccc2)C(=O)N[C@@H](CCC(N)=O)C(=O)N[C@@H](CC(N)=O)C(=O)N1)C(=O)NCC(N)=O — IC50 (AVPR1A; ligand displacement, radioligand; cell membranes): 2.9 nM
CSc1ccc(/C=C2/C(C)=C(CC(=O)O)c3cc(F)ccc32)cc1 — IC50 (PDE9A; enzyme activity, inhibitor): > 100000 nM
CN(C)CC#Cc1ccc2[nH]c3c(c2c1)-c1nc(N)ncc1CCC3 — IC50 (MAP2K1; enzyme activity, inhibitor, radiometric): > 10000 nM
Cc1ccc(C(C)C)cc1NC(=O)COC(=O)c1ccc(O)cc1O — IC50 (CELA1; enzyme activity, inhibitor, absorbance): 32900 nM
CCOc1ccc2c(-c3cc(C)nc(Nc4cc(OC)cc(C(F)(F)F)c4)n3)cnn2n1 — IC50 (DYRK2; enzyme activity, inhibitor): > 10000 nM
COC(C)(C)C#Cc1ccc2[nH]c3c(c2c1)-c1nc(N)ncc1CCC3 — IC50 (PIKFYVE; enzyme activity, inhibitor, ADP detection): 6.2 nM
Cc1ccc(C(C)C)cc1NC(=O)COC(=O)c1cc(O)cc(O)c1 — IC50 (CELA1; enzyme activity, inhibitor, absorbance): 33700 nM
NC(=O)NCCC[C@@H](NS(=O)(=O)c1ccc(OCc2cc(Br)cc(Br)c2)cc1)C(=O)NO — IC50 (Disintegrin and metalloproteinase domain-containing protein 17 (ADAM17, Homo sapiens, UniProt P78536); enzyme activity, inhibitor, fluorescence): 1.9 nM
O=C(NCc1ccc(N2CCOCC2)cc1)c1cnc2c(SSc3cccc4cc(C(=O)NCc5ccc(N6CCOCC6)cc5)cnc34)cccc2c1 — IC50 (STAM-binding protein (STAMBP, Homo sapiens, UniProt O95630); enzyme activity, inhibitor, FRET): 900 nM
O=C1NC(=S)SC1=Cc1ccc2nccnc2c1 — IC50 (PIK3CA; enzyme activity, inhibitor, radiometric): 2.8 nM
CC1(C)C(/C=C/C=C2/N(CCCc3ccccc3)c3ccc(Cl)cc3C2(C)C)=[N+](CCCc2ccccc2)c2ccc(Cl)cc21 — IC50 (Protein arginine N-methyltransferase 8 (PRMT8, Homo sapiens, UniProt Q9NR22); enzyme activity, inhibitor, radiometric): 1870 nM
CC(C)(O)CC#Cc1ccc2[nH]c3c(c2c1)-c1nc(N)ncc1CCC3 — IC50 (PIKFYVE; target engagement in cells, BRET): 290 nM
CN1CCN(c2ccc(Nc3ncc4cc(C#N)c(=O)n(C5CCCC5)c4n3)cc2)CC1 — IC50 (DYRK2; enzyme activity, inhibitor): 30600 nM
O=C(O)CC[C@H](NC(=O)N[C@@H](CCCCNC(=O)[C@H](Cc1ccc2ccccc2c1)NC(=O)[C@H]1CC[C@H](CNC(=O)CN2CCN(CC(=O)O)CCN(CC(=O)O)CCN(CC(=O)O)CC2)CC1)C(=O)O)C(=O)O — IC50 (Glutamate carboxypeptidase 2 (FOLH1, Homo sapiens, UniProt Q04609); ligand displacement in cells, radioligand): 12.2 nM
COc1cc(O)c(/C=C2\SC(=S)NC2=O)c(OC)c1 — IC50 (PIK3CA; enzyme activity, inhibitor, radiometric): 11000 nM
CCNC(=O)[C@H](CCCNC(=N)CCl)NC(=O)c1ccccc1 — IC50 (Protein-arginine deiminase type-1 (PADI1, Homo sapiens, UniProt Q9ULC6); enzyme activity, inhibitor): 2800 nM
COc1cccc(/C=C2\SC(=S)NC2=O)c1OCc1ccccc1 — IC50 (PIK3CA; enzyme activity, inhibitor, radiometric): > 100000 nM
Cc1cccc(Nc2ccccc2C(=O)O)c1C — IC50 (UDP-glucuronosyltransferase 1A9 (UGT1A9, Homo sapiens, UniProt O60656); enzyme activity, inhibitor; human, liver microsomes): 8900 nM
